Measurements: ChEMBL document CHEMBL1141508, “Lysinyl macrocyclic hexaoxazoles: synthesis and selective G-quadruplex stabilizing properties” (Bioorg Med Chem Lett, 2008)

What was measured:
Salmonidae = experiment: Binding affinity to salmon testes DNA assessed as transition temperature
Summary of the method: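 Salmon testes DNA (15 μM base pair) melted with ligand at 15 μM in 10 mM EPPS pH 7.5, KCl added to 50 mM total K+. Absorbance followed at 260 nm in a 1 cm quartz cuvette; heating in 0.5 °C increments, 1.5 min equilibration per setting, readings averaged over 5 s.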

Homo sapiens = species: Homo sapiens; experiment: Binding affinity to human d(T2AG3)4 DNA assessed as transition temperature
Summary of the method: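 UV melting of d[T2G3(T2AG3)3A] (5 μM strand) with macrocycle at 20 μM in 10 mM potassium phosphate pH 7.5, KCl added to 150 mM total K+. Absorbance read at 295 nm, 1 cm quartz cuvette; temperature raised in 0.5 °C steps with 1.5 min equilibration, absorbance averaged over 5 s at each step.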

[1] = Cytotoxicity against human RPMI8402 cells; format: functional, cell-based; conditions: RPMI 8402

| T (Salmonidae) [°C] | T (Homo sapiens) [°C] | SMILES | IC50 [1] [nM] |
| --- | --- | --- | --- |
| 76.5 | 90 | CC(C)[C@@H]1NC(=O)c2coc(n2)-c2coc(n2)-c2coc(n2)[C@H](CCCCN)NC(=O)c2coc(n2)-c2coc(n2)-c2coc1n2 |  |
| 79 | 102 | NCCCC[C@@H]1NC(=O)c2coc(n2)-c2coc(n2)-c2coc(n2)[C@H](CCCCN)NC(=O)c2coc(n2)-c2coc(n2)-c2coc1n2 |  |
| 76.5 | 79 | CC(=O)NCCCC[C@@H]1NC(=O)c2coc(n2)-c2coc(n2)-c2coc(n2)[C@H](C(C)C)NC(=O)c2coc(n2)-c2coc(n2)-c2coc1n2 |  |

The remaining lines, values behind:

| SMILES | T (Salmonidae) [°C] | T (Homo sapiens) [°C] | IC50 [1] [nM] |
| --- | --- | --- | --- |
| CC(C)[C@@H]1NC(=O)c2coc(n2)-c2coc(n2)-c2coc(n2)[C@H](CCCCN(C)C)NC(=O)c2coc(n2)-c2coc(n2)-c2coc1n2 | 76 | 81 |  |
| CC(C)[C@@H]1NC(=O)c2coc(n2)-c2coc(n2)-c2coc(n2)[C@H](C(C)C)NC(=O)c2coc(n2)-c2coc(n2)-c2coc1n2 [HEXAOXAZOLE DIVALINE] | 76.5 | 77 | 400 |
